The test system of data set [1] is PBMC. The experiment in a line: Immunomodulatory activity in human PBMCs assessed as increase in PMA/ionomycin-induced TNFalpha release at 20 uM incubated for 18 hrs by multiplexed cytokine assay. In kind it is functional, cell-based. Summed up:
(§1)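 Ficoll-isolated human PBMC, 1 × 10^6 cells per well, treated with 20 μM compound (DMSO ≤0.1%) plus PMA 3.33 ng/mL and ionomycin 500 nM for 18 h at 37 °C, 5% CO2. Cell-free supernatant cytokines measured by CBA human inflammatory kit on a flow cytometer against recombinant standards. Reported as % of PMA/ionomycin-only release; duplicates, three experiments, three donors.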

Data set [2] addresses T1, Nucleotide-binding oligomerization domain-containing protein 1 (Homo sapiens) (UniProt Q9Y239).
T1 sequence (whole entry): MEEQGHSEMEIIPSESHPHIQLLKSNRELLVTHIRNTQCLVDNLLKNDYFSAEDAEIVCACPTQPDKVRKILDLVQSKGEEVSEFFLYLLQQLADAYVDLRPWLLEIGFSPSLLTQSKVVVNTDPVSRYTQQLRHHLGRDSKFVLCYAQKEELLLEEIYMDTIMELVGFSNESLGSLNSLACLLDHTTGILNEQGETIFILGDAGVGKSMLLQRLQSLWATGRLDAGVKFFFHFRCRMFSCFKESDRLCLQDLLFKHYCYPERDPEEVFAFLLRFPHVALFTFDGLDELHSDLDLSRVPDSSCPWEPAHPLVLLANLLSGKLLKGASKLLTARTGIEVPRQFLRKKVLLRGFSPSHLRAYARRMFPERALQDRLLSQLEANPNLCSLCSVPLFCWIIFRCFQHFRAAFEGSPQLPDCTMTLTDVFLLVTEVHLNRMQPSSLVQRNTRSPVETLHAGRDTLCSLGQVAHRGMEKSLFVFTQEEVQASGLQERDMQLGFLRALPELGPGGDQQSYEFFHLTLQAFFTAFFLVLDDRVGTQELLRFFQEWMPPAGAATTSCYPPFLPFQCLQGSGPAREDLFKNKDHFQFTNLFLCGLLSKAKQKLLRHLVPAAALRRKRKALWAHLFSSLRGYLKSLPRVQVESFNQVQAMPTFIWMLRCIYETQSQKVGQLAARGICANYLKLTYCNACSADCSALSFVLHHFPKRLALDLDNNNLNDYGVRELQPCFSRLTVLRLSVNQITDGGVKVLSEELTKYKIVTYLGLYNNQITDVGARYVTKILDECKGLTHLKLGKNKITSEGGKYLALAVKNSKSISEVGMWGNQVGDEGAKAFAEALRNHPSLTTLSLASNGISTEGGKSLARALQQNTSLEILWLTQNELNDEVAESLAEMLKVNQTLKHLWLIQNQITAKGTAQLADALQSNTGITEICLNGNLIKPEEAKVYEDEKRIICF
As to the kind of experiment: Agonist activity at human NOD1 expressed in Ramos blue cells assessed as stimulation of NF-kB/AP-1 activity at 20 uM incubated for 18 hrs using quanti blue assay based SEAP reporter gene assay. Format: functional, cell-based. Summed up:
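Ramos-Blue control cells (TLR3/7/9 and Nod1, no Nod2; stable NF-κB/AP-1-inducible SEAP reporter) at 1 × 10^6 cells/mL, exposed 18 h to 20 μM compound. SEAP in supernatant read with QUANTI-Blue reagent (3 h, 37 °C), absorbance 640 nm; activity compared with untreated cells.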
(In general: A reporter such as luciferase makes a cellular process visible.)

The nature of data set [3]: Cytotoxicity against human PBMCs assessed as residual metabolic activity at 20 uM after 18 hrs by MTS assay. Format: ADME, cell-based, PBMC. As to conditions: read-out: Activity. Summed up: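 Ficoll-isolated human PBMC, 1 × 10^6 cells/mL in supplemented RPMI 1640 with 10% FBS, exposed 18 h to 20 μM compound (DMSO ≤0.1% final) in triplicate. Metabolic activity read by MTS (CellTiter 96 AQueous One) and expressed relative to vehicle-treated control.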
In general terms: Tetrazolium assays rely on reduction of a dye to a coloured formazan, in cell work by metabolically active cells.

In data set [4] the test system is PBMC. The experiment in a line: Immunomodulatory activity in human PBMCs assessed as increase in PMA/ionomycin-induced IL6 release at 20 uM incubated for 18 hrs by multiplexed cytokine assay. Format: functional, cell-based. Put shortly:
as §1

Data set [5] has as its target Nucleotide-binding oligomerization domain-containing protein 2 (Homo sapiens) (UniProt Q9HC29). The experiment in a line: Agonist activity at human Nod2 expressed in HEK293-blue cells assessed as increase in NF-kappaB transcriptional activity at 20 uM incubated for 18 hrs using quanti blue assay based SEAP reporter gene assay. In kind it is functional, cell-based. Put shortly: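 HEK-Blue Nod2 cells (HEK293 stably coexpressing human Nod2 and NF-κB-inducible SEAP) at 1 × 10^6 cells/mL, treated 18 h with 20 μM compound. Supernatant SEAP measured with QUANTI-Blue, 3 h at 37 °C, absorbance 640 nm. Duplicates in three independent experiments, compared with untreated cells.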

Data set [6] concerns PBMC. As to the kind of experiment: Immunomodulatory activity in human PBMCs assessed as increase in PMA/ionomycin-induced IL10 release at 20 uM incubated for 4 to 40 hrs by multiplexed cytokine assay. Format: functional, cell-based. Put shortly: (§2)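 PBMC time course: 20 μM compound with PMA 3.33 ng/mL and ionomycin 500 nM. Supernatants collected at 4, 18 and 40 h and cytokines read by cytometric bead array. Compared with PMA/ionomycin-only control; two independent experiments in duplicate, two donors.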

For data set [7], the system named is PBMC. As to the kind of experiment: Immunomodulatory activity in human PBMCs assessed as increase in PMA/ionomycin-induced TNFalpha release incubated for 18 hrs by multiplexed cytokine assay. In kind it is functional, cell-based. Summed up:
as §1

Data set [8] relates to PBMC. The experiment in a line: Immunomodulatory activity in human PBMCs assessed as increase in PMA/ionomycin-induced IL6 release incubated for 18 hrs by multiplexed cytokine assay. Format: functional, cell-based.
In data set [9] the test system is PBMC. The experiment in a line: Immunomodulatory activity in human PBMCs assessed as increase in PMA/ionomycin-induced IL6 release at 20 uM by multiplexed cytokine assay. In kind it is functional, cell-based. Conditions: TDE = time-dependent effect. Put shortly: as §1
The test system of data set [10] is PBMC. The experiment in a line: Immunomodulatory activity in human PBMCs assessed as increase in PMA/ionomycin-induced IL-12p70 release incubated for 18 hrs by multiplexed cytokine assay. Format: functional, cell-based.
The subject of data set [11] is PBMC. The experiment in a line: Immunomodulatory activity in human PBMCs assessed as increase in PMA/ionomycin-induced TNFalpha release at 20 uM by multiplexed cytokine assay. Format: functional, cell-based. As to conditions: TDE = time-dependent effect. Put shortly:
as §1

Data set [12] deals with PBMC. The experiment in a line: Immunomodulatory activity in human PBMCs assessed as increase in PMA/ionomycin-induced IL8 release at 20 uM incubated for 4 to 40 hrs by multiplexed cytokine assay. In kind it is functional, cell-based. Summed up:
as §2

In data set [13] the test system is PBMC. The experiment in a line: Immunomodulatory activity in human PBMCs assessed as increase in PMA/ionomycin-induced IL-1beta release incubated for 18 hrs by multiplexed cytokine assay. In kind it is functional, cell-based.
Data set [14] concerns PBMC. The experiment in a line: Immunomodulatory activity in human PBMCs assessed as increase in PMA/ionomycin-induced IL8 release at 0.2 to 200 uM incubated for 18 hrs by multiplexed cytokine assay. In kind it is functional, cell-based. Put shortly: (§3)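 Human PBMC stimulated with PMA 3.33 ng/mL and ionomycin 500 nM plus compound at 0.2, 2, 20 or 200 μM for 18 h. Supernatant cytokines quantified by cytometric bead array. Compared with PMA/ionomycin-only cells; two independent experiments in duplicate, two donors, mean ± SD.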

Data set [15] deals with PBMC. The experiment in a line: Immunomodulatory activity in human PBMCs assessed as increase in PMA/ionomycin-induced IL-12p70 release at 20 uM by multiplexed cytokine assay. In kind it is functional, cell-based. Conditions: TDE = time-dependent effect. Put shortly: as §1
Data set [16] relates to PBMC. The experiment in a line: Immunomodulatory activity in human PBMCs assessed as increase in PMA/ionomycin-induced IL-1beta release at 20 uM by multiplexed cytokine assay. Format: functional, cell-based. As to conditions: TDE = time-dependent effect. Summed up: as §1
The test system of data set [17] is PBMC. The experiment in a line: Immunomodulatory activity in human PBMCs assessed as increase in PMA/ionomycin-induced IL10 release at 0.2 to 200 uM incubated for 18 hrs by multiplexed cytokine assay. Format: functional, cell-based. Summed up: as §3

The source made the active and inactive calls. No cut-off for these calls is given here. Bounds are passed on as bounds.

Chain of Nucleotide-binding oligomerization domain-containing protein 2 (Homo sapiens) (Q9HC29 whole entry, the tested form may be a part): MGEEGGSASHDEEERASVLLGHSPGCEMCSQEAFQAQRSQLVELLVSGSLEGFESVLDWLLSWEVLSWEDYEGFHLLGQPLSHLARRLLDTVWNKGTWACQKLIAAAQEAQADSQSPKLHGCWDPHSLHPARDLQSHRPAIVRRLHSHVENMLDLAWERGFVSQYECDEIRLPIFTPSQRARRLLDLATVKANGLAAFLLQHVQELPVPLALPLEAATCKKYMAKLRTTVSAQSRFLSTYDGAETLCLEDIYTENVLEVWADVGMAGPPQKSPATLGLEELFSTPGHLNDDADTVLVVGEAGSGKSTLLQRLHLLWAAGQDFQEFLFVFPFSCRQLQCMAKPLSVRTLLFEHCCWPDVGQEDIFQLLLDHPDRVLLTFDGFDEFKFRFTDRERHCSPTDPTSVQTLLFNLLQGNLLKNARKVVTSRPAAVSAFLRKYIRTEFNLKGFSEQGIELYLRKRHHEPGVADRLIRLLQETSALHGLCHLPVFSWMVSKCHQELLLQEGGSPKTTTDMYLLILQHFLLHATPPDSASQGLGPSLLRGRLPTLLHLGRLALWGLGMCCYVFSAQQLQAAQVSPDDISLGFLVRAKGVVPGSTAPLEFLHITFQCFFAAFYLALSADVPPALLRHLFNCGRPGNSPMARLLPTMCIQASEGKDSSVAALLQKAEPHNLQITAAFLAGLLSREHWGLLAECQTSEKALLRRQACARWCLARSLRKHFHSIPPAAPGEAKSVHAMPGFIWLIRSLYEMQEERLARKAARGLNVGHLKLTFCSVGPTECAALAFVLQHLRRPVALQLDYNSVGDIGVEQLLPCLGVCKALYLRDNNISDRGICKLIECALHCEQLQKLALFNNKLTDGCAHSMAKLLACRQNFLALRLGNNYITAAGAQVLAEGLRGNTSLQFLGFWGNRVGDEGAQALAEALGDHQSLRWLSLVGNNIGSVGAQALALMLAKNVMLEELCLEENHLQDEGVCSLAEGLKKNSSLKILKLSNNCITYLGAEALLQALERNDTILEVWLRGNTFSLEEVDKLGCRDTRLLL

`CCOC(=O)CC[C@@H](NC(=O)[C@H](C)NC(=O)CCCCN1C(=O)c2ccccc2S1(=O)=O)C(=O)OCC`: the result (with PBMC [1]; in data set [2]; with PBMC [4]) was inactive. In addition, in data set [3], the viability at 18 h, 20 µM is not below 90%.

In the case of `CCOC(=O)CC[C@@H](NC(=O)[C@H](C)NC(=O)COCCN1C(=O)c2ccccc2S1(=O)=O)C(N)=O`, the outcome (with PBMC [1]; in data set [5]; in data set [2]; with PBMC [4]) was inactive. The viability at 18 h, 20 µM in [3] was not below 90%.

With `CCOC(=O)CC[C@@H](NC(=O)[C@H](C)NC(=O)C1=C2c3ccccc3S(=O)(=O)N2CCC1)C(=O)OCC`, the outcome (in data set [5]; with PBMC [4]) was Active. Besides, the outcome in data set [2] was inactive. The viability at 18 h, 20 µM in data set [3] is not below 90%.

Take `CCOC(=O)CC[C@@H](NC(=O)[C@H](C)NC(=O)CNC(=O)c1cc2ccccc2[nH]1)C(=O)OCC`: the result (in the data set on PBMC [1]; in [5]; in the data set on PBMC [4]) was Active. Moreover, the result (in the data set with PBMC [6]; with PBMC [12]; with PBMC [14]; in [2]; in the data set on PBMC [17]) was inactive. For the same compound, the Activity entry in the data set on PBMC [7] is “Dose-dependent effect”; with PBMC [8], “Dose-dependent effect”; with PBMC [9], “tde”; in the data set on PBMC [10], “Dose-dependent effect”; in the data set on PBMC [11], “tde”; in the data set with PBMC [13] it was “Dose-dependent effect”. Moreover, the Activity entry in the data set on PBMC [15] and with PBMC [16] was “tde” in each case. Besides, the viability at 18 h, 20 µM in data set [3] is not below 90%.

For the compound `CCOC(=O)CC[C@@H](NC(=O)[C@H](C)NC(=O)CCCCN1C(=O)c2ccccc2S1(=O)=O)C(N)=O`, the outcome (with PBMC [1]; in data set [5]; in [2]; in the data set with PBMC [4]) was inactive. Also, in [3], the viability at 18 h, 20 µM was not below 90%.

For `CCOC(=O)CC[C@@H](NC(=O)[C@H](C)NC(=O)CNC(=O)c1cc2ccccc2[nH]1)C(N)=O`, the outcome (in the data set with PBMC [1]; in data set [5]; in data set [2]; in the data set on PBMC [4]) was inactive. For the same compound, the viability at 18 h, 20 µM in data set [3] was not below 90%.

For the compound `CCOC(=O)CC[C@@H](NC(=O)[C@H](C)NC(=O)COCCN1C(=O)c2ccccc2S1(=O)=O)C(=O)OCC`, the outcome (in the data set with PBMC [1]; in [2]; in the data set with PBMC [4]) was inactive. For the same compound, in data set [3], the viability at 18 h, 20 µM is not below 90%.

For the compound `CCCCOC(=O)[C@@H](CCC(N)=O)NC(=O)[C@H](C)NC(=O)[C@@H](C)O[C@H]1[C@H](O)[C@@H](CO)OC(O)[C@@H]1NC(C)=O` (stereo not given in full) [MURABUTIDE], the result (in the data set with PBMC [1]; in [5]) was Active. Also, the result (in the data set with PBMC [6]; in the data set with PBMC [12]; in the data set on PBMC [14]; in data set [2]; with PBMC [17]) was inactive. Further, the Activity result is “Dose-dependent effect” in the data set on PBMC [7]; “Dose-dependent effect” with PBMC [8]; “tde” with PBMC [9]; “Dose-dependent effect” in the data set with PBMC [10]; “tde” in the data set with PBMC [11]; “Dose-dependent effect” in the data set with PBMC [13]. Also, the Activity result in the data set with PBMC [15] and in the data set with PBMC [16] was “tde” each time. The viability at 18 h, 20 µM in data set [3] is not below 90%.

Source of the values: ChEMBL document CHEMBL2163344, “Immunomodulatory properties of novel nucleotide oligomerization domain 2 (nod2) agonistic desmuramyldipeptides” (J Med Chem, 2012).
